Screening results from PubChem BioAssay.
VIM-2 inhibitor: VIM-2 metallo-beta-lactamase inhibitors, primary screen, biochemical, epi-absorbance readout, Pseudomonas aeruginosa enzyme. purified VIM-2, nitrocefin hydrolysis, epi-absorbance fluorescence. inhibition, % at 5.6 µM. actives 0.89% (n = 290,000);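 active = inhibition above the mean of all tested compounds plus 3 SD, cutoff set per screening run, cut at about 7.5% in these data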;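 also: red hydrolysis product quenches plate fluorescence so inhibitors raise well fluorescence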
PKA-R1A act: activators of PKA-R1A holoenzyme, primary screen, biochemical, fluorescence polarization, Cy5-IP20, bovine R1A, mouse PKAc; PKA-R1A dissociation; scaled: DMSO 0%, 113 µM cGMP 100%; cAMP-dependent protein kinase type I-alpha regulatory subunit (Bos taurus) + …; activation, % at 11.4 µM; actives 0.083% (n = 340,000);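 active = percent activation above the mean of all tested compounds plus 3 SD, cut at about 19% in these data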;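 also: higher means more PKAc released from R1A so a rise in polarization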
PKA-R2B act: activators of PKA-R2B holoenzyme, primary screen, biochemical, fluorescence polarization, Cy5-IP20, human. actives 0.079% (n = 340,000). AID 504700, 2011. activation, % at 11.4 µM. PKA-R2B holoenzyme dissociation; R2B truncated from residue 108, S112A mutant; 0% DMSO only, 100% 113 µM cGMP;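 active = activation above a cutoff set at the mean over all compounds plus 3 SD, cut at about 18% in these data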;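 also: higher means more holoenzyme dissociation and a rise in polarization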
Target sequence (P31323 whole entry, looked up, other chains not shown, the tested form may be a part): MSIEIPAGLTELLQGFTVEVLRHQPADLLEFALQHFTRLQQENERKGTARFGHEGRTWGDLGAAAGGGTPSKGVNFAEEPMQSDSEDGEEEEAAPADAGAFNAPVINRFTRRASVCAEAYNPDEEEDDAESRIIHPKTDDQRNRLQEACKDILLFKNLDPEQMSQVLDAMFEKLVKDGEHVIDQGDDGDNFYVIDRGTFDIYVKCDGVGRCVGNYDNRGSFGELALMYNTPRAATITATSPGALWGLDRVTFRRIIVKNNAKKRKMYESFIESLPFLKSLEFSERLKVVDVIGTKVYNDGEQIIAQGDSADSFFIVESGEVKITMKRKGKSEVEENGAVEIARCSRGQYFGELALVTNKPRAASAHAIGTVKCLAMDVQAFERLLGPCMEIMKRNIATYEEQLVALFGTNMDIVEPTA
MsrA inhibitor: bovine MsrA enzyme inhibitors, primary screen, biochemical, absorbance, HTS; purified bovine MsrA, absorbance read-out; Methionine sulfoxide reductase A (Bos taurus); inhibition, % at 15.5 µM; actives 0.75% (n = 360,000)
bovine MsrA act: bovine MsrA enzyme activators, primary screen, biochemical, absorbance, HTS | Methionine sulfoxide reductase A (Bos taurus) | purified bovine MsrA, absorbance read-out | activation, % at 10.6 µM | actives 0.3% (n = 360,000) | AID 602163, 2012; in the data active = activation above about 7.5%
IMP-1 inhibitor: IMP-1 metallo-beta-lactamase inhibitors, primary screen, biochemical, epi-absorbance readout, Pseudomonas aeruginosa enzyme; purified IMP-1, nitrocefin hydrolysis, epi-absorbance fluorescence; inhibition, % at 5.6 µM; metallo-beta-lactamase IMP-1 (Pseudomonas aeruginosa); actives 0.45% (n = 290,000); AID 1556, 2009;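 active = inhibition above the mean plus 3 SD of all compounds in the same screening run, cut at about 4.5% in these data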
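System: purified recombinant IMP-1 beta-lactamase. Medium: Zinc- and detergent-supplemented HEPES buffer, pH 7.1. Compound: one 5.6 µM dose […]. Schedule: 15 min preincubation plus 25 min reaction at 25 °C. Technique: Epi-absorbance fluorescence, 480 nm excitation, 530 nm emission.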
MsrA conf: bovine MsrA inhibitors, retest, confirmation, biochemical, absorbance, HTS. AID 651822, 2012. shares compounds with MsrA inhibitor. purified bovine MsrA, absorbance read-out. actives 41% (n = 2,300). inhibition, % at 15.5 µM;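 also: coupled to thioredoxin reductase with NADPH and selenocystamine and DMSO as substrate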
Each line names hits and unclear results; the compound was inactive in the other large screens (follow-up assays come after a bar, where shown). Only some compounds are listed: those with a hit (about 2.1% of all), similar ones and a draw of the others. Rule as the data show it, unless noted: active = inhibition above about 4.5%; inactive = the rest.

COc1ccc(CN2C(=O)c3cccnc3C2=O)cc1S(=O)(=O)N(C)c1cccc(C)c1	none
O=C(N/N=C/c1cn(-c2cccs2)nc1-c1ccccc1)c1ccccc1Br	MsrA inhibitor 6.5 | MsrA conf inactive
COc1ccc(/C=C(/C#N)S(=O)(=O)c2ccc(C)cc2)cc1	none
COc1cccc(Nc2nc3cc(OC)ccc3cc2C#N)c1	MsrA inhibitor 16.7 | MsrA conf 13.2
COc1ccc(C=CC(=O)c2ccc(OC)c(OC)c2)cc1O	MsrA inhibitor 4.7 (no result: VIM-2 inhibitor, IMP-1 inhibitor) | MsrA conf inactive
O=C(N/N=C/c1cccs1)c1cccc2cc[nH]c12	MsrA inhibitor 5.2 | MsrA conf inactive
CCN(CC)CCCNc1nc(N)c([N+](=O)[O-])c(NCCO)n1	MsrA inhibitor 5.1 | MsrA conf 4.9
CN(C)c1ccc(/C=C(\NC(=O)c2ccccc2)C(=O)NCCN2CCOCC2)cc1	MsrA inhibitor 5.3 | MsrA conf inactive
O=C1CC(C(=O)Nc2ccccc2)S/C(=N\N=C\c2ccco2)N1 (stereo unspecified)	MsrA inhibitor 5.0 | MsrA conf 5.4
COc1ccc(CNC(=O)C2(C)Cc3c(-c4ccc5c(c4)OCO5)ccnc3O2)cc1OC (stereo unspecified)	none (no result: VIM-2 inhibitor, PKA-R1A act, PKA-R2B act, IMP-1 inhibitor)
Cn1cnc2c(N/N=C/c3cccs3)ncnc21	MsrA inhibitor 5.2 (no result: PKA-R1A act, PKA-R2B act) | MsrA conf 6.9
C#CCN1CCc2onc(-c3ccccc3OC)c2C1=O	none (no result: VIM-2 inhibitor, PKA-R1A act, PKA-R2B act, IMP-1 inhibitor)
O=C(CSc1n[nH]c(=O)[nH]c1=O)N/N=C/c1ccccc1O	none
Nc1ccc(C(=O)C(=O)c2ccc(N)cc2)cc1	MsrA inhibitor 7.5 | MsrA conf 6.8
CC(C)(C)S(=O)(=O)/C(C#N)=N/Nc1ccc(C#N)cc1	none
CCOc1cc(C)cc2oc(=O)cc(-c3ccccc3)c12	MsrA inhibitor 6.5 | MsrA conf 5.1
O=Cc1cscc1[B-](F)(F)F	none (no result: VIM-2 inhibitor, PKA-R1A act, PKA-R2B act, bovine MsrA act, IMP-1 inhibitor)
NC(=S)N/N=C/c1ccc(/C=N/NC(N)=S)cc1	MsrA inhibitor 10.0 | MsrA conf 9.0
CC1(C(=O)NCc2cccc3ccccc23)CCN1C(=O)Cc1ccc(-c2ccccc2)cc1 (stereo unspecified)	none (no result: VIM-2 inhibitor, PKA-R1A act, PKA-R2B act, IMP-1 inhibitor)
CC(Nc1cc(N2CCN(S(=O)(=O)N(C)C)CC2)ccc1[N+](=O)[O-])c1ccccc1 (stereo unspecified)	MsrA inhibitor 8.5 | MsrA conf 8.0
Cc1ccc(-n2ccc(=O)c(C(=O)Nc3ccc(S(=O)(=O)Nc4nccc(C)n4)cc3)n2)cc1	none
O=c1c2cc(Br)cc(Br)c2oc2nc3n(c(=O)c12)CCCS3	none (no result: PKA-R1A act, PKA-R2B act, MsrA inhibitor, bovine MsrA act)
O=C(C1CCN(S(=O)(=O)c2ccccc2)CC1)N1CCc2ccccc21	none
CC1=C(C(=O)N(C(C)C)C(C)C)CC(CC(=O)NCC2CCCCC2)C(=O)N1Cc1ccc(C(C)(C)C)cc1 (stereo unspecified)	none (no result: VIM-2 inhibitor, PKA-R1A act, PKA-R2B act, IMP-1 inhibitor)
Cc1ccc(S(=O)(=O)c2cc3c(=O)n4ccccc4nc3n(CC3CCCO3)c2=N)cc1 (stereo unspecified)	none (no result: PKA-R1A act, PKA-R2B act, MsrA inhibitor, bovine MsrA act)
COC(=O)c1cccc2c([N+](=O)[O-])c(NC(C)=O)cc(C(=O)OC)c12	none (no result: VIM-2 inhibitor, PKA-R1A act, PKA-R2B act, bovine MsrA act, IMP-1 inhibitor)
O=C1NC(N2CCOCC2)=N/C1=C/c1ccc2c(c1)OCO2	MsrA inhibitor 4.9 | MsrA conf inactive
Cc1cc2nc(N3C(=O)CNC3=S)sc2cc1C	MsrA inhibitor 7.7 | MsrA conf 4.9
CC(Nc1cc(N2CCN(S(C)(=O)=O)CC2)ccc1[N+](=O)[O-])c1ccccc1 (stereo unspecified)	MsrA inhibitor 24.2 | MsrA conf 19.7
Cn1cccc1/C=N/NC(N)=S	MsrA inhibitor 7.4 | MsrA conf inactive
Cc1cc(NC(=O)c2ccc(F)cc2)n(CCOC(=O)c2ccc(F)cc2)n1	none
CN(/N=C/c1cc(Br)cc(Br)c1O)c1cccc(C(F)(F)F)n1	MsrA inhibitor 5.8 | MsrA conf inactive
O=C(COc1ccccc1[N+](=O)[O-])Nc1cccc(Cl)c1N1CCOCC1	MsrA inhibitor 5.9 | MsrA conf inactive
O=C(NNC(=S)NC(=O)c1ccccc1)c1cccc([N+](=O)[O-])c1	none
CC(=O)c1ccc(N2CCN(C(=O)C3CCCN(S(=O)(=O)c4c(C)[nH]c(=O)[nH]c4=O)C3)CC2)cc1 (stereo unspecified)	MsrA inhibitor 4.7 | MsrA conf inactive
COc1ccc(C(=O)N/C(=C\c2cn(C)c3ccccc23)C(=O)NCCCN2CCOCC2)cc1OC	MsrA inhibitor 5.7 | MsrA conf inactive
CC(C)(C)c1cc[n+](-c2[nH]c(=O)sc2/C=N/N=C(\[O-])c2cccnc2)cc1	MsrA inhibitor 5.4 | MsrA conf 5.9
COCc1cc(N2CCNC[C@@H]2C)ccc1N1CCS(=O)(=O)CC1	none (no result: VIM-2 inhibitor, PKA-R1A act, PKA-R2B act, bovine MsrA act, IMP-1 inhibitor)
CC1(C)C(CC(=O)O)CC1C(=O)O (stereo unspecified)	none (no result: VIM-2 inhibitor, IMP-1 inhibitor)
O=C(c1cnc2sccn2c1=O)N(Cc1ccccc1)c1ccccn1	MsrA inhibitor 5.0 | MsrA conf inactive
O=c1nc(N/N=C/c2ccccn2)cn[nH]1	MsrA inhibitor 4.7 | MsrA conf inactive
COc1cccc(/C=C2/Sc3ccc(C(=O)NC4CC4)cc3NC2=O)c1	none (no result: VIM-2 inhibitor, PKA-R1A act, PKA-R2B act, bovine MsrA act, IMP-1 inhibitor)
Cc1cc(OCC(=O)N2CCc3ccccc3C2)c2c(-c3ccccc3)cc(=O)oc2c1	MsrA inhibitor 14.9 | MsrA conf 14.0
O=C(NCCc1c[nH]c2ccccc12)OCCSS(=O)(=O)O	MsrA inhibitor 11.6 | MsrA conf inactive
CC1=C(C#N)C(=O)NC(=O)/C1=C\c1ccc(-c2ccc(C)cc2[N+](=O)[O-])o1	MsrA inhibitor 9.2 | MsrA conf inactive
CC(=O)C(Sc1ncnc2c1nnn2-c1ccc(F)cc1)C(=O)N(C)C (stereo unspecified)	MsrA inhibitor 5.7 (no result: PKA-R1A act, PKA-R2B act, bovine MsrA act) | MsrA conf inactive
CCN(CC)CCCN1C(=O)C(=O)/C(=C(/O)c2ccccc2)C1c1cc(OC)ccc1OC (stereo unspecified)	MsrA inhibitor 18.6 (no result: VIM-2 inhibitor, IMP-1 inhibitor) | MsrA conf 6.4
CCOc1cccc(/C=N/N2C(C)CCCC2C)c1O (stereo unspecified)	none
Cn1cc(/C=C(\NC(=O)c2ccccc2)C(=O)NCCCN2CCOCC2)c2ccccc21	MsrA inhibitor 6.8 | MsrA conf 5.3
CCOc1cc(N2CCOCC2)c(OCC)cc1NC(=O)COc1ccccc1[N+](=O)[O-]	none
CCCCN(CC)CCCNC(=O)c1cn(C)c(=O)c2c1c1ccccc1n2C	none
CC1(C)Cc2nc(N3CCCC3)c(C#N)cc2CO1	MsrA inhibitor 8.7 | MsrA conf 5.4
